This is a sample that favours compounds with a hit; in the whole collection about 2.3% have one here.
TRPC6 act: mouse TRPC6 channel activation; AID 2550; HEK293-TRPC6 membrane potential dye fluorescence; hits give high values; actives 0.13% (n = 310,000); Q61143; B-score at 10 µM;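 active = B-score of the integrated fluorescence ratio above library mean plus 3 SD, and starting fluorescence ratio within library mean plus 5 SD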;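 note: higher score means more depolarization so channel activation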
TRPC4 agonist: activators of mouse TRPC4 channel; Q9QUQ5; HEK293 TRPC4beta/mu-opioid, Fluo4 calcium fluorescence; hits give high values; B-score at 10 µM; actives 0.49% (n = 310,000); AID 2237;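 active = B-score above 5 SD of library B-scores, and initial fluorescence ratio not above library mean plus 5 SD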;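 note: positive B-score marks a calcium rise read as TRPC4 activation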
Target sequence (Q9QUQ5 whole entry, looked up): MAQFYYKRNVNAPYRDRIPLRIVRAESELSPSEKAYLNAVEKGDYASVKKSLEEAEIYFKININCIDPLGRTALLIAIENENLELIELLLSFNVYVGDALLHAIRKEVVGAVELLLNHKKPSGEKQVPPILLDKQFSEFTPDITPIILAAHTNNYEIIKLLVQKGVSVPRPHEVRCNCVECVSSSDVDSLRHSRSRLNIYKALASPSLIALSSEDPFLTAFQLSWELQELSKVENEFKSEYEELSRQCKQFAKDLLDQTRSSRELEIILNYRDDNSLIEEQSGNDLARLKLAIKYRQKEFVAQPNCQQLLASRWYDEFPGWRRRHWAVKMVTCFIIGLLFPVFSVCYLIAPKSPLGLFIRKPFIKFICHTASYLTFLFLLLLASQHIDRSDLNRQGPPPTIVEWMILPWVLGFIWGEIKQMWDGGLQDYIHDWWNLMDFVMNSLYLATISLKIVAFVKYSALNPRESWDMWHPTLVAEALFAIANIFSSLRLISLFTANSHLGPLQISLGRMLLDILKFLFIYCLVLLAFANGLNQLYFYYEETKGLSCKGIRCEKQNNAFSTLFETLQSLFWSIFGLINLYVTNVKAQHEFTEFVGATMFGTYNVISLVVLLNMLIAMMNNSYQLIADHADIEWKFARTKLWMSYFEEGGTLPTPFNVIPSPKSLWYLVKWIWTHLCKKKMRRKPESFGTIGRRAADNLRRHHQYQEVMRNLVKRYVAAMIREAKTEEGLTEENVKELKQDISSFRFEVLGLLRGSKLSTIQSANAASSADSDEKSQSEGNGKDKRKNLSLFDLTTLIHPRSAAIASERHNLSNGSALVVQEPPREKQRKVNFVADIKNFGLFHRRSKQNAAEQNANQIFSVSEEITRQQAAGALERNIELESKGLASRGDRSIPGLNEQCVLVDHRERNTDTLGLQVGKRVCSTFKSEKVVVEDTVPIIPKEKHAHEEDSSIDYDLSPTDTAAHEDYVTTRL
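System – HEK293 cells stably co-expressing mouse TRPC4beta and mu-opioid receptor · Signal – Fluo4 calcium-sensitive dye fluorescence, kinetic, 1 Hz baseline · Benchmarks – buffer (low) and maximal DAMGO (high) · Read-out – B score of integrated fluorescence ratio per well · Incubation – dye loading 45 min room temperature, 110 s kinetic read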
TRPC4 inh: TRPC4 (mouse) channel inhibition | Q9QUQ5 | actives 0.39% (n = 300,000) | HEK293 TRPC4beta/mu-opioid, DAMGO-evoked Fluo4 calcium flux; hits give low values | B-score at 10 µM;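 active = B-score over 3 SD under the library average, no early fluorescence shift, positive overall ratio signal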
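Material: HEK293 cells with stable TRPC4beta plus mu-opioid receptor expression; probe or stimulus: DAMGO in two steps, submaximal then maximal; technique: Fluo4 calcium fluorescence by kinetic imaging, 5 s 1 Hz baseline; measure: integrated fluorescence ratio relative to baseline, converted to per-well B score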
TRPC6 inhibitor: inhibitors of mouse TRPC6 channel; Q61143; HEK293-TRPC6, membrane potential dye, ACh-evoked depolarization; hits give low values; B-score at 10 µM; actives 1.1% (n = 310,000);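 active = B-score under library mean minus 3 SD, initial fluorescence not abnormally high, positive integrated signal ratio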;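 note: B-score derived from integrated fluorescence ratio over the kinetic read; more negative B-score means stronger inhibition of depolarization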
TRPC4 potent: allosteric potentiators of mouse TRPC4 channel | actives 0.42% (n = 310,000) | AID 2227 | HEK293 TRPC4beta/mu-opioid, DAMGO EC20, Fluo-4 Ca2+ flux; hits give high values | Q9QUQ5 | B-score at 10 µM;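 active = B-score of calcium response area above 5 SD of library B-scores, with initial fluorescence ratio within 5 SD of library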;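 note: B-score of integrated fluorescence ratio over time as area under calcium response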
Active calls of the source: *; i = inactive.

SMILES | TRPC6 act | TRPC4 agonist | TRPC4 inh | TRPC6 inhibitor | TRPC4 potent
CCCCCC(=O)Nc1cccc(C2=NOC3(C2)C[C@H](C(N)=O)N(C(=O)CC)C3)c1 (stereo partly drawn) | i | i | i | i | i
CSCCCNC(=O)c1ccc(OC2CCN(CCc3ccccc3)CC2)cc1 | i | 58* | i | i | i
C=CCc1ccccc1OCCCCN1CCCC1 | i | i | i | i | i
CCN1/C(=C/c2ccc3cccc(C)c3[n+]2CC)Sc2ccccc21 | i | 335* | -6* | i | 15*
NS(=O)(=O)c1ccc(Nc2nc(-c3ccc(O)cc3O)cs2)cc1 | i | i | -6* | i | i
O=c1c2ccccc2nc2n1CC/C2=C\N1CCN(c2ccc([N+](=O)[O-])cc2)CC1 | i | i | i | i | i
Cc1ccc(CN2CCC(n3nccc3NC(=O)CCOc3ccccc3)CC2)cc1C | i | i | -6* | i | i
COCCNC(=O)c1ccc2c(c1)C(=O)c1ccccc1-2 | i | i | i | i | i
COc1cccc(OCc2cc(C(=O)N3CCN(C)C(c4ccccc4)C3)no2)c1 (stereo not drawn) | i | i | i | i | 15*
Cc1ccc(Sc2ccc(CN3CCCC3)cc2[N+](=O)[O-])cc1 | i | i | i | i | i
Cc1nc2c3cc(Cl)ccc3n(CCN3CCCCC3)c2s1 | i | i | -6* | i | i
COCc1ccc(C(=O)N2CCCCC2C(=O)Nc2ccc(-n3nc(C)cc3C)cc2)o1 (stereo not drawn) | i | i | i | i | i
COc1ccc2nc(SCCN(C)C)[nH]c2c1 | i | 113* | i | i | i
CN1CCN(C2=Nc3cc(F)ccc3Cc3ccccc32)CC1 | i | i | i | -5.2* | i
CNCC(=O)N1CCN(c2ncc(C(F)(F)F)cc2Cl)CC1 | i | 189* | i | i | i
CCN1CCN(CCC(=O)Nc2ccccc2OC)CC1 | i | i | i | i | 19*
c1ccc(CNc2cncnc2)cc1 | i | i | i | i | i
COc1ccc(-c2cc(C(=O)N3CC(C)CC(C)C3)c3ccccc3n2)cc1 (stereo not drawn) | i | i | i | i | 18*
O=C(COC(=O)C1CC2C=CC1C2)NCCc1ccccc1 (stereo not drawn) | i | i | i | i | i
COc1cc(CCC(=O)NCc2ccc3c(c2)OCO3)cc(OC)c1OC | i | i | i | i | i
COc1cc(/C=C2\C(=N)N3N=C(S(C)(=O)=O)SC3=NC2=O)ccc1OC(=O)c1cccs1 | i | i | -7* | i | i
COC(=O)c1ccccc1NC(=O)NC1CC1 | i | i | i | i | i
CC(=O)Nc1ccc(NC(=O)C(C)OC(=O)CCCOc2ccc(Cl)cc2C)cc1 (stereo not drawn) | i | i | i | i | i
COc1ccccc1C(=O)NNC(=S)NC(=O)c1cc(OC)c(OC)c(OC)c1 | i | 62* | i | i | i
O=Cc1cn(-c2ccccc2)nc1-c1ccccc1 | i | i | i | i | i
c1ccc(Nc2ncnc3sc4c(c23)CCC4)cc1 | i | 216* | i | i | i
Cc1cc(C(=O)CN2C(=O)NC3(CCCc4sccc43)C2=O)c(C)n1-c1ccc(Cl)cc1 (stereo not drawn) | i | i | i | i | 10*
Cc1cccc(N(C)C(=O)CCS(=O)(=O)c2cc3c(cc2Cl)NC(=O)CO3)c1 | i | i | i | i | i
Clc1cccc(C[n+]2cc(-c3ccccc3)n3c2CCC3)c1 | i | i | -6* | i | i
COc1cc(C(C)=O)ccc1OCC(O)CN1CCN(c2c(C)cccc2C)CC1 (stereo not drawn) | i | 48* | i | i | i

Compound activity as filed in PubChem BioAssay.
